From ChEMBL document CHEMBL2040750, “Hybrids of ravuconazole: synthesis and biological evaluation” (2012)
In brackets after ≈: the same amount, converted by molar mass. Activity calls are given as the source filed them. The rule behind the calls is not given here.

Legend:
Format in all cases: functional
Aspergillus niger [1] = assay: Antifungal activity Aspergillus niger NCIM 545 at 100 ug/disc by agar-well diffusion assay; conditions: for zone of inhibition at 100 µg/disc: read-out: DIZ
Procedure, shortened: (§1)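 Agar-well diffusion screen against standard strains. Zone of inhibition is the read-out. Chloramphenicol, nystatin and ravuconazole were run as positive controls.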

Candida albicans [2] = assay: Antifungal activity Candida albicans NCIM 3471 at 100 ug/disc by agar-well diffusion assay; conditions: for zone of inhibition at 100 µg/disc: read-out: DIZ; procedure, shortened: as §1
Staphylococcus aureus [3] = assay: Antibacterial activity Staphylococcus aureus NCIM 2079 after 24 hrs by NCCLS method
Procedure, shortened: (§2)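 Broth microdilution MIC per NCCLS. Compounds dissolved in DMSO, serially diluted in growth medium, incubated at 37 °C. Read at 24 h for bacteria and 24–72 h for fungi. MIC90 taken as the first well with about 90% growth reduction relative to the drug-free well.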

Bacillus subtilis [4] = assay: Antibacterial activity Bacillus subtilis NCIM 2250 after 24 hrs by NCCLS method; procedure, shortened: as §2
Pseudomonas aeruginosa [5] = assay: Antibacterial activity Pseudomonas aeruginosa NCIM 2036 after 24 hrs by NCCLS method; procedure, shortened: as §2
Staphylococcus aureus [6] = assay: Antibacterial activity Staphylococcus aureus NCIM 2079 at 100 ug/disc by agar-well diffusion assay; conditions: for zone of inhibition at 100 µg/disc: read-out: DIZ; procedure, shortened: as §1
Bacillus subtilis [7] = assay: Antibacterial activity Bacillus subtilis NCIM 2250 at 100 ug/disc by agar-well diffusion assay; conditions: for zone of inhibition at 100 µg/disc: read-out: DIZ; procedure, shortened: as §1
Escherichia coli [8] = assay: Antibacterial activity Escherichia coli NCIM 2109 at 100 ug/disc by agar-well diffusion assay; conditions: for zone of inhibition at 100 µg/disc: read-out: DIZ; procedure, shortened: as §1
Candida albicans [9] = assay: Antifungal activity Candida albicans NCIM 3471 after 24 to 72 hrs by NCCLS method; procedure, shortened: as §2
Pseudomonas aeruginosa [10] = assay: Antibacterial activity Pseudomonas aeruginosa NCIM 2036 at 100 ug/disc by agar-well diffusion assay; conditions: for zone of inhibition at 100 µg/disc: read-out: DIZ; procedure, shortened: as §1
Escherichia coli [11] = assay: Antibacterial activity Escherichia coli NCIM 2109 after 24 hrs by NCCLS method; procedure, shortened: as §2
Aspergillus niger [12] = assay: Antifungal activity Aspergillus niger NCIM 545 after 24 to 72 hrs by NCCLS method; procedure, shortened: as §2

| Compound | zone of inhibition at 100 µg/disc (Aspergillus niger [1]) [mm] | zone of inhibition at 100 µg/disc (Candida albicans [2]) [mm] | MIC (Staphylococcus aureus [3]) | MIC (Bacillus subtilis [4]; NCIM 2250, 24 h) [µg/mL] | MIC (Pseudomonas aeruginosa [5]) | diameter of the inhibition zone (DIZ) (Staphylococcus aureus [6]) | zone of inhibition at 100 µg/disc (Bacillus subtilis [7]) [mm] | diameter of the inhibition zone (DIZ) (Escherichia coli [8]) | MIC (Candida albicans [9]) | diameter of the inhibition zone (DIZ) (Pseudomonas aeruginosa [10]) | MIC (Escherichia coli [11]) | MIC (Aspergillus niger [12]) | MIC (Staphylococcus aureus [3]; NCIM 2079, 24 h) [µg/mL] | MIC (Bacillus subtilis [4]) | MIC (Pseudomonas aeruginosa [5]; NCIM 2036, 24 h) [µg/mL] | zone of inhibition at 100 µg/disc (Staphylococcus aureus [6]) [mm] | diameter of the inhibition zone (DIZ) (Bacillus subtilis [7]) | zone of inhibition at 100 µg/disc (Pseudomonas aeruginosa [10]) [mm] | zone of inhibition at 100 µg/disc (Escherichia coli [8]) [mm] | MIC (Escherichia coli [11]; NCIM 2109, 24 h) [µg/mL] | other results |
| --- | --- | --- | --- | --- | --- | --- | --- | --- | --- | --- | --- | --- | --- | --- | --- | --- | --- | --- | --- | --- | --- |
| O=[N+]([O-])c1ccc(/C(Cn2cncn2)=N\Nc2nc(-c3ccc(F)cc3)cs2)cc1 | 14.4 | 11.2 | inactive | > 64 | inactive | inactive | 11.3 | inactive | > 64 µg/mL | inactive | inactive | > 64 µg/mL | – | – | – | – | – | – | – | – | – |
| O=[N+]([O-])c1ccc(/C(Cn2cncn2)=N\Nc2nc(-c3cc(C(F)(F)F)cc(C(F)(F)F)c3)cs2)cc1 | – | – | – | – | – | – | – | inactive | inactive | – | inactive | inactive | 64 (≈ 118 µM) | inactive | 64 (≈ 118 µM) | 17.2 | inactive | 16.8 | – | – | diameter of the inhibition zone (DIZ) (Aspergillus niger [1]): inactive; diameter of the inhibition zone (DIZ) (Candida albicans [2]): inactive |
| NYSTATIN | – | – | – | – | – | – | – | – | 16 µg/mL | – | – | 16 µg/mL | – | – | – | – | – | – | – | – | inhibition zone (IZ) (Aspergillus niger [1]): 21.6 mm; inhibition zone (IZ) (Candida albicans [2]): 23.3 mm |
| FC(F)(F)c1cc(/C(Cn2cncn2)=N\Nc2nc(-c3ccc(Br)cc3)cs2)cc(C(F)(F)F)c1 | – | – | inactive | > 64 | – | inactive | 10.1 | – | inactive | – | – | inactive | – | – | 32 (≈ 55.6 µM) | – | – | 20.4 | 17 | > 64 | diameter of the inhibition zone (DIZ) (Aspergillus niger [1]): inactive; diameter of the inhibition zone (DIZ) (Candida albicans [2]): inactive |
| Clc1ccc(/C(Cn2cncn2)=N\Nc2nc(-c3ccc(Cl)cc3)cs2)cc1 | 19.5 | 20.4 | – | – | – | – | – | – | 32 µg/mL (≈ 74.5 µM) | – | – | 32 µg/mL (≈ 74.5 µM) | 64 (≈ 149 µM) | inactive | 16 (≈ 37.3 µM) | 18.8 | inactive | 28.9 | 9.65 | > 64 | – |
| Fc1ccc(/C(Cn2cncn2)=N\Nc2nc(-c3cc(C(F)(F)F)cc(C(F)(F)F)c3)cs2)cc1 | 13.8 | – | inactive | – | – | inactive | – | – | inactive | – | – | 64 µg/mL (≈ 124 µM) | – | inactive | 32 (≈ 62.2 µM) | – | inactive | 23.9 | 14.9 | > 64 | diameter of the inhibition zone (DIZ) (Candida albicans [2]): inactive |
| Fc1ccc(/C(Cn2cncn2)=N\Nc2nc(-c3ccc(F)cc3)cs2)cc1 | 20.4 | 16.3 | – | 32 (≈ 80.7 µM) | – | – | 24.4 | – | 64 µg/mL (≈ 161 µM) | – | – | 16 µg/mL (≈ 40.4 µM) | 64 (≈ 161 µM) | – | 32 (≈ 80.7 µM) | 16.1 | – | 24.1 | 21.5 | 32 (≈ 80.7 µM) | – |
| O=[N+]([O-])c1ccc(/C(Cn2cncn2)=N\Nc2nc(-c3ccc(Cl)cc3)cs2)cc1 | – | – | – | 64 (≈ 145 µM) | inactive | – | 15.8 | inactive | inactive | inactive | inactive | inactive | > 64 | – | – | 14.2 | – | – | – | – | diameter of the inhibition zone (DIZ) (Aspergillus niger [1]): inactive; diameter of the inhibition zone (DIZ) (Candida albicans [2]): inactive |
| Fc1ccc(-c2csc(N/N=C(/Cn3cncn3)c3ccc(Br)cc3)n2)cc1 | 11.9 | 14.4 | – | 32 (≈ 70 µM) | inactive | – | 20.3 | inactive | 64 µg/mL (≈ 140 µM) | inactive | inactive | > 64 µg/mL | 64 (≈ 140 µM) | – | – | 15.5 | – | – | – | – | – |
| Fc1ccc(/C(Cn2cncn2)=N\Nc2nc(-c3ccc(Cl)cc3)cs2)cc1 | 20.7 | 18.8 | – | 32 (≈ 77.5 µM) | inactive | – | 20.5 | – | 32 µg/mL (≈ 77.5 µM) | inactive | – | 16 µg/mL (≈ 38.8 µM) | 64 (≈ 155 µM) | – | – | 22.3 | – | – | 15.9 | > 64 | – |
| O=[N+]([O-])c1ccc(-c2csc(N/N=C(/Cn3cncn3)c3ccc(F)cc3)n2)cc1 | 9.44 | – | inactive | – | inactive | inactive | – | – | inactive | inactive | – | > 64 µg/mL | – | inactive | – | – | inactive | – | 10.9 | > 64 | diameter of the inhibition zone (DIZ) (Candida albicans [2]): inactive |
| Clc1ccc(-c2csc(N/N=C(/Cn3cncn3)c3ccc(Br)cc3)n2)cc1 | 16.7 | 16.2 | – | 64 (≈ 135 µM) | – | – | 17.3 | inactive | 64 µg/mL (≈ 135 µM) | – | inactive | 32 µg/mL (≈ 67.5 µM) | > 64 | – | 32 (≈ 67.5 µM) | 13.1 | – | 21.7 | – | – | – |
| Fc1ccc(-c2csc(N/N=C(/Cn3cncn3)c3ccc(Cl)cc3)n2)cc1 | 18.8 | 19.1 | – | 64 (≈ 155 µM) | inactive | – | 16.8 | – | 32 µg/mL (≈ 77.5 µM) | inactive | – | 32 µg/mL (≈ 77.5 µM) | 32 (≈ 77.5 µM) | – | – | 25.7 | – | – | 13.9 | > 64 | – |
| O=C(O)c1cn(C2CC2)c2cc(N3CCNCC3)c(F)cc2c1=O [CIPROFLOXACIN] | – | – | – | 16 (≈ 48.3 µM) | – | – | 26.7 | – | – | – | – | – | – | – | 16 (≈ 48.3 µM) | 28.4 | – | 30.9 | 26.2 | – | – |
| O=[N+]([O-])c1ccc(/C(Cn2cncn2)=N\Nc2nc(-c3ccc([N+](=O)[O-])cc3)cs2)cc1 | – | – | inactive | – | – | inactive | – | – | inactive | – | – | inactive | – | inactive | 64 (≈ 142 µM) | – | inactive | 20.8 | 10.8 | > 64 | diameter of the inhibition zone (DIZ) (Aspergillus niger [1]): inactive; diameter of the inhibition zone (DIZ) (Candida albicans [2]): inactive |
| C[C@@H](c1nc(-c2ccc(C#N)cc2)cs1)[C@](O)(Cn1cncn1)c1ccc(F)cc1F [RAVUCONAZOLE] | 20.2 | 28.6 | inactive | – | inactive | inactive | – | inactive | 1 µg/mL (≈ 2.29 µM) | inactive | inactive | 32 µg/mL (≈ 73.1 µM) | – | inactive | – | – | inactive | – | – | – | – |
| O=[N+]([O-])c1ccc(-c2csc(N/N=C(/Cn3cncn3)c3ccc(Cl)cc3)n2)cc1 | 14.5 | 11.7 | inactive | > 64 | inactive | inactive | 12.2 | – | > 64 µg/mL | inactive | – | > 64 µg/mL | – | – | – | – | – | – | 10.6 | > 64 | – |
| Fc1ccc(-c2csc(N/N=C(/Cn3cncn3)c3cc(C(F)(F)F)cc(C(F)(F)F)c3)n2)cc1 | 17.3 | 19.4 | – | > 64 | – | – | 9.77 | inactive | > 64 µg/mL | – | inactive | 32 µg/mL (≈ 62.2 µM) | 64 (≈ 124 µM) | – | 16 (≈ 31.1 µM) | 21.2 | – | 22.9 | – | – | – |
| FC(F)(F)c1cc(/C(Cn2cncn2)=N\Nc2nc(-c3cc(C(F)(F)F)cc(C(F)(F)F)c3)cs2)cc(C(F)(F)F)c1 | 15.2 | 11.7 | inactive | – | inactive | inactive | – | – | 64 µg/mL (≈ 101 µM) | inactive | inactive | 32 µg/mL (≈ 50.6 µM) | – | inactive | – | – | inactive | – | 13.1 | – | – |
